Screens from PubChem.
This is a sample that favours compounds with a hit; in the whole collection about 2.1% have one here.
TNF necrop inh – TNF-alpha cell death inhibition in Jurkat FADD-/- cells | Jurkat FADD-/- TNF necroptosis rescue, ATP luminescence, 24 h; 0 = TNF only, 100 = no-TNF cells | 220,000 compounds, 0.068% hits | activation (protection from cell death), % at 10 µM;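 active = activation, meaning protection from cell death, of at least 50% relative to plate controls; inactive = activation below 50%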;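 note: necroptosis triggered by 40 ng/mL TNF-alpha added together with compound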
Runt-SMMHC FRET – blocks binding of human RUNX1 Runt domain to CBFb-SMMHC. Q01196+Q13951. Cerulean-Runt/Venus-CBFb-SMMHC FRET ratio 530/480, 1 h. inhibition, % at 20 µM. 220,000 compounds, 0.74% hits. AID 1434;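 active = mean inhibition across duplicate retests at 20 µM reaching about 50%, limit read from the data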;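 note: 0% = DMSO wells and 100% = wells with excess untagged CBFb-SMMHC; inhibitors lower the FRET ratio by blocking Runt binding to CBFb-SMMHC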
Hck Nef HTS – inhibitors of human Hck kinase activated by Nef; inhibition, % at 20 µM; AID 463187; P08631; 220,000 compounds, 0.68% hits; Recombinant Hck-YEEI plus Nef, Z-Lyte FRET kinase assay;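 active = Hck-Nef kinase inhibition above about 50%, limit read from the data; inactive = inhibition below that limit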;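 note: 0% = DMSO with Hck plus Nef and 100% = Hck alone without Nef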
Target sequence (P08631 whole entry, looked up): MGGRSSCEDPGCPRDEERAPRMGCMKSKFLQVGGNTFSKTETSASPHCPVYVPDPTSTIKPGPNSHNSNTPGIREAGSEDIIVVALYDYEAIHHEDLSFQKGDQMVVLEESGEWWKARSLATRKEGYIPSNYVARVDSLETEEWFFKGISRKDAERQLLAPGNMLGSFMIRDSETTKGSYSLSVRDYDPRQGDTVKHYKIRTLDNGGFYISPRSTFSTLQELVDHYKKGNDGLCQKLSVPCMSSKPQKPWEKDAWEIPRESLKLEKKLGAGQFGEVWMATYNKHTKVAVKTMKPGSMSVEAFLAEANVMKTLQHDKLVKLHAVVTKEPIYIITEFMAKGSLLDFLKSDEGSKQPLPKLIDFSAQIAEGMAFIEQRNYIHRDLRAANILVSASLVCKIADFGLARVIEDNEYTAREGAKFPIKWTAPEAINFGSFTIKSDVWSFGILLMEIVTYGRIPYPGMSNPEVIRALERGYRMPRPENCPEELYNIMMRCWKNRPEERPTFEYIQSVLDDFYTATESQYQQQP
Runt-CBFb FRET – blocks binding of human RUNX1 Runt domain to CBFb; Q01196+Q13951; Cerulean-Runt/Venus-CBFb FRET ratio 530/480, 1 h; inhibition, % at 20 µM; 220,000 compounds, 0.46% hits;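 active = inhibition over about 50% at 20 µM in the single-dose screen, limit read from the data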;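 note: 0% = DMSO wells and 100% = excess unlabeled CBFb competitor control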
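test system = Cerulean-tagged RUNX1 Runt domain (FRET donor) fusion protein | reagent = Venus-CBFb binding partner, 100 nM | incubation = protein complex preformed 1 h, compound exposure 1 h, room temperature, dark | detection = FRET fluorescence | read-out basis = loss of energy transfer signal | controls = 5 µM unlabeled CBFb as full-inhibition high control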
RanGTP-Impb inh – inhibitors of RanGTP-importin-beta interaction, primary screen, biochemical, FRET, CFP-Ran, YFP-importin-beta, homogeneous. inhibition, % (no concentration beside the values). cell-free CFP-Ran/YFP-importin-beta FRET ratio. 300,000 compounds, 1.1% hits;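 active = more than half of the replicate wells show a fall in the fluorescence ratio signal beyond about 16%, limit read from the data, passing the limit was not always enough; inconclusive = exactly half of the replicate wells pass the set limit; inactive = fewer than half of replicates pass the limit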;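 note: 0% = DMSO wells and 100% = Ran loaded with GDP instead of GTP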
zVAD death inh – L929 zVAD cell death inhibition; L929 zVAD necroptosis rescue, ATP luminescence, 24 h; with zVAD 60 µM; 220,000 compounds, 0.38% hits; viability rescue, % at 10 µM; AID 1377;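 active = activation, scaled between plate controls, above about 75%, limit read from the data; inactive = activation under that limit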;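 note: 0% = zVAD with DMSO and 100% = DMSO alone without zVAD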
Hck-Nef confirm – confirmation of Hck-Nef kinase inhibitors | shares compounds with Hck Nef HTS | Recombinant Hck-YEEI:Nef, Z-Lyte FRET kinase assay | calls only at 10 µM | 1,300 compounds, 28% hits | AID 463188;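 active = average inhibition of at least 50%, with Z-scores no higher than 3 in both the phospho-tyrosine peptide and fluorescence counterscreens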
An asterisk follows results filed as active; i = inactive; ? = inconclusive; nt = no result given; + = active, no number.

SMILES	TNF necrop inh	Runt-SMMHC FRET	Hck Nef HTS	Runt-CBFb FRET	RanGTP-Impb inh	zVAD death inh	Hck-Nef confirm
COc1ccc(-c2noc(N3CCC(C(=O)Nc4cc(OC)c(OC)c(OC)c4)CC3)n2)cc1	nt	nt	nt	nt	-3	nt	nt
O=C(O)C1CSC(c2coc3ccccc3c2=O)N1 (stereo unspecified)	1	13	91*	5	?	1	+
CCc1ccccc1NC(=S)N(CCN1CCOCC1)Cc1ccccc1F	0	-1	-21	-1	0	-1	nt
CCOc1cc(OCC)nc(S(C)(=O)=O)n1	0	3	0	-2	4	0	nt
Cc1ccc(-c2[nH]ncc2/C=N/n2c(C)nc3ccccc3c2=O)cc1	-8	-1	60*	-2	0	2	i
CCCCCCc1cc2cc(C(=O)NC)c(=N)oc2cc1O	-3	60*	51*	10	166*	1	i
O=C(Nc1ccccc1)c1nsnc1C(=O)Nc1ccccc1	0	3	18	-3	?	4	nt
CC1(NC(=O)NCc2ccccc2)CCS(=O)(=O)C1 (stereo unspecified)	0	2	16	-1	5	5	nt
Cc1ccc2c(c1)N(CC(=O)NC1CCCC(C)C1C)C(=O)c1cccnc1O2 (stereo unspecified)	nt	nt	nt	nt	-3	nt	nt
CCn1nc(NC(C)=O)c2cc3ccc(C)cc3nc21	nt	nt	nt	nt	4	nt	nt
CN1C(=O)S/C(=C\c2ccccc2OCc2ccc(C(=O)O)cc2)C1=O	2	-1	20	-1	-3	54	nt
Cc1ccc(C2=NC(=O)/C(=C/c3cc(O)c(O)c(Br)c3)S2)cc1	-11	30	50*	33	nt	3	+
O=C(Nc1ccc2c(c1)OCCO2)c1cc(-c2ccccn2)nc2ccc(Br)cc12	-1	-10	78*	0	6	1	i
Cc1ccc(N(C)C(=O)c2cc(S(=O)(=O)N3CCCC3)cn2C)cc1	nt	nt	nt	nt	1	nt	nt
O=C(Nc1cccc(Cl)c1)Nc1nnc(-c2ccncc2)s1	-3	-7	57*	-7	-1	30	nt
O=C(O)c1ncn(Cc2ccc(Br)cc2)c1C(=O)O	0	1	17	0	2	2	nt
O=C(O)c1ccc(N/N=C/c2ccc(OC(=O)c3cccc(Cl)c3)cc2)cc1	-1	0	56*	1	-3	0	+
COc1ccc(C2=CC3=C(Br)C(=O)C(C)(OC(=O)c4ccc(Cl)nc4)C(=O)C3=CO2)cc1 (stereo unspecified)	0	2	94*	2	-5	0	+
Cn1c(=N)c(S(=O)(=O)c2ccccc2)cc2c(=O)n3ccccc3nc21	1	62*	17	47	nt	0	nt
Cc1cccc(-n2cnc(C(=O)N/N=C\c3ccc(Br)cc3)c2)n1	-1	1	80*	-1	-2	0	i
COc1cc(-c2cc(=O)c3c(O)cc(O)cc3o2)ccc1O	-5	-77	54*	-20	10	68	i
C=CCOc1ccc(/C=C2\SC(=S)N(C(C(=O)O)c3ccccc3)C2=O)cc1 (stereo unspecified)	1	-24	51*	-24	-2	0	+
Cc1ccc(S(=O)(=O)c2cc3c(=O)n4ccccc4nc3n(CCCN3CCOCC3)c2=N)cc1C	nt	nt	nt	nt	135*	nt	nt
CCCn1c(NC(=O)c2ccccc2)nc2ccccc21	0	0	0	0	7	0	nt
O=C(O)c1ccc(C[n+]2c(-c3ccccc3)csc2Nc2ccccc2)cc1	2	-5	7	-6	2	0	nt
SMILES	TNF necrop inh	Runt-SMMHC FRET	Hck Nef HTS	Runt-CBFb FRET	RanGTP-Impb inh	zVAD death inh	Hck-Nef confirm
Cc1cccc(N2CCN(C(=O)c3c(-c4ccccc4Cl)noc3C)CC2)c1C	nt	nt	nt	nt	3	nt	nt
Oc1ccc(/C=N/NC(=S)Nc2cccnc2)c(O)c1O	-6	16	100*	34	3	-1	+
Oc1c(C=Nc2ccc(Cl)cn2)sc2ccccc12	-9	-11	2	22	?	2	nt
COc1cc(NS(=O)(=O)c2ccc(NC(=S)NC(=O)c3sc4ccccc4c3Cl)cc2)nc(OC)n1	3	-6	63*	6	-2	1	+
CCc1ccc(C2CC(=O)N(c3ccc(F)cc3)C3=C2C(=O)OC3)cc1 (stereo unspecified)	0	-2	-13	nt	-4	4	nt
COc1cc(-c2ccc(Nc3ccccc3C(=O)O)c(OC)c2)ccc1Nc1ccccc1C(=O)O	-4	-8	94*	17	nt	0	+
CCCNC(=O)NC(=O)CSc1nncs1	6	-10	14	2	-2	2	nt
O=C(Nc1ccc2oc(=O)ccc2c1)c1ccc(-c2ccc(Cl)cc2)o1	0	-5	29	4	-1	3	nt
C/C(N)=C(/C#N)C(=O)CSc1nc2ccccc2c(=O)n1Cc1ccc(C)cc1	1	1	55*	nt	1	0	i
COc1cccc(Nc2ncc(C#N)c(N)n2)c1	-22	0	57*	0	-2	38	+
CNC(=S)NNc1nc(C)cc(C)n1	0	-2	20	9	4	3	nt
C=CCOc1ccc(C2C(C#N)=C(N)N(Nc3ccccc3)C3=C2C(=O)CCC3)cc1OC (stereo unspecified)	-5	104*	15	89*	7	1	nt
CCOC(=O)C1CCCN(C(=O)Cn2ncc3c([nH]c4ccc(C)cc43)c2=O)C1 (stereo unspecified)	nt	nt	nt	nt	-4	nt	nt
C=CCn1c(SCC(=O)NCc2ccco2)nc2sc3c(c2c1=O)CCCC3	2	-2	1	0	0	0	nt
COc1ccccc1N(C)S(=O)(=O)c1ccc(C(=O)N2CCCC(C(F)(F)F)C2)cc1 (stereo unspecified)	nt	nt	nt	nt	5	nt	nt
CC(=O)n1cc(Nc2ccc([N+](=O)[O-])cc2)c2ccccc21	-1	-4	108*	-1	-3	0	i
COc1ccccc1C(=O)Nc1ccnn1C1CCN(C)CC1	nt	nt	nt	nt	5	nt	nt
NC(=O)c1ccc(-n2nnnc2SCc2ccccc2)cc1	0	-2	2	1	3	1	nt
NS(=O)(=O)c1ccc(CNS(=O)(=O)c2cc(C(=O)O)ccc2Cl)cc1	0	-1	63*	1	-5	1	i
COc1ccc(/C=C2\CCCc3c2nc2ccccc2c3C(=O)O)cc1OC	2	81*	-9	12	37*	1	nt
